From PubChem
HIF act = HIF pathway transcriptional activation. U2OS HRE-luciferase reporter, luminescence; normalized: DMSO 0%, desferrioxamine 100%. hit rate 0.32% among 300,000. activation, % at 7.5 µM (by protocol). AID 1910;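 active = mean activation of at least 10% of the iron chelator positive control signal, with at least half of replicates also reaching 10%; inconclusive = mean and replicate majority disagree about reaching 10%; inactive = mean and most replicates under 10%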
FXN GAA850 act = activators of GAA850 frataxin (FXN) promoter; HEK293 lucGAA850 FXN promoter luciferase reporter, 24 h; percent of 10 µM SAHA response; activation, % at 6 µM; hit rate 0.56% among 360,000; AID 540364;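 active = activation above the average of all compounds screened plus 3 SD, cutoff fixed separately per campaign, cut at about 7.5% in these data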;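 note: 0% = DMSO wells and 100% = 10 µM SAHA wells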
SR-BI DiI inh = blocks mouse SR-BI lipid uptake from DiI-HDL. Q61009. ldlA[mSR-BI] CHO cells, DiI-HDL uptake fluorescence, 3 h. inhibition, % at 12.5 µM. hit rate 0.96% among 320,000;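 active = mean replicate inhibition of at least 70% and a set share of replicates each scoring 70 or more; inconclusive = meets just one of the two criteria; inactive = fails both criteria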;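 note: 0% = median of neutral control wells and 100% = median of positive control wells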
Target sequence (Q61009 whole entry, looked up): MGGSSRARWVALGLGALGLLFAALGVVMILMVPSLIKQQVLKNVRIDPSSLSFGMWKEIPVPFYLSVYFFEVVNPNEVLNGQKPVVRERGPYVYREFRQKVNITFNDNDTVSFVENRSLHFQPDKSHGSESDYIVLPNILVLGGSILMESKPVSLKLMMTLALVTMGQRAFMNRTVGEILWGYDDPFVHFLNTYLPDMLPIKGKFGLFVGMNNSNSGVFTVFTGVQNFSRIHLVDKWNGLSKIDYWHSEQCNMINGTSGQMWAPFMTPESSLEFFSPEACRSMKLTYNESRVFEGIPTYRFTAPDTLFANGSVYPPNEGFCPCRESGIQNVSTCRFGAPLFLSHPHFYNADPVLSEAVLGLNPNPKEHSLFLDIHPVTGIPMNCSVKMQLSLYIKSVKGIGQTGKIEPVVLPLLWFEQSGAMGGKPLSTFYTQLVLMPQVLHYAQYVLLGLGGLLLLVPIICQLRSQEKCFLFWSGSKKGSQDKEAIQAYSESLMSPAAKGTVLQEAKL
SR-BI DiI-HDL act = activators of SR-BI mediated HDL lipid uptake; activation, % at 12.5 µM; AID 504775; hit rate 0.096% among 320,000; CHO ldlA[mSR-BI] cells, DiI-HDL uptake fluorescence, 3 h; 100 = double the neutral-control signal;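 active = mean replicate activation of at least 60% and every replicate at or above 60%; inconclusive = mean or all-replicate condition met, but not both; inactive = mean below 60% and not all replicates reaching 60%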;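 note: 0% = median plate neutral-control signal and 100% = twice that signal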
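Material: SR-BI-overexpressing, LDLR-lacking CHO cells; schedule: compound exposure 3 h, 37 °C; reagent: DiI-labelled HDL at 10 µg/mL final; technique: bottom-read fluorescence, 550/595 nm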
ABCB6 inh 2 = blocks the human ABCB6 transporter. fluorescence ratio to DMSO, % at 10 µM. K562-ABCB6 porphyrin accumulation, flow cytometry, 1 h; active compounds read low. AID 602162. hit rate 0.19% among 360,000. Q9NP58;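 active = fluorescence ratio to DMSO below 75%, the collection mean minus 3 SD; inconclusive = too few cells collected in the well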;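 note: signal is porphyrin accumulated inside mitochondria; 100% equals median channel fluorescence of DMSO control wells; lower ratio means ABCB6 inhibition with less porphyrin fluorescence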
AHR act = activates the human aryl hydrocarbon receptor | hit rate 2.5% among 320,000 | P35869 | AHR-responsive luciferase reporter cells, luminescence | activation, % at 5 µM | AID 2796; in the data active = activation above about 47%;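 note: 0% = vehicle wells and 100% = reference agonist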
* hit, by the source's call; ? = inconclusive; / = no result given; ! = not active in a repeat. Hits are enriched below; roughly 3.9% of the tested compounds scored in any of these assays.

SMILES	HIF act	FXN GAA850 act	SR-BI DiI inh	SR-BI DiI-HDL act	ABCB6 inh 2	AHR act
COc1cc(/C=N/NC(=O)Cn2nnc3ccccc32)ccc1O	-0.4	0.6	23.5	-23.5	98.0	0.4
Cn1ncc(Cl)c1C(=O)NCc1cc(C(C)(C)C)n[nH]1	0.1	0.2	-5.4	5.4	87.0	9.0
COc1ccc(-c2cc(C(=O)N(C)Cc3ccccc3F)c3ccccc3n2)cc1OC	-0.7	-4.5	62.0	-62.0	94.0	71.1*
CC(C)c1nnc(NC(=O)c2sc3ccccc3c2Cl)s1	1.6	-0.5	-3.4	3.4	95.0	70.8*
CC(=O)NS(=O)(=O)c1ccc(NC(=O)c2ccc3c(c2)NC(=O)CS3)cc1	/	0.3	3.8	-3.8	94.0	1.5
CCOc1cc(C(=O)Nc2cccnc2)cc(OCC)c1OCC	0.2	0.7	37.4	-37.3	100.0	72.7*
c1cncc(-c2nc(NCCCn3ccnc3)c3ccccc3n2)c1	1.0	0.1	-5.3	5.3	98.0	74.8*
O=C1[C@H]2[C@@H](c3ccc(Cl)cc3)N3C(=O)N(c4cccc(Br)c4)C(=O)[C@@]3(Cc3ccc(Cl)cc3)[C@H]2C(=O)N1C1CCCCC1	-0.6	6.6	-17.3	17.3	98.0	0.2
O=C(Nc1nccc(-c2cccs2)n1)c1cccs1	3.6	1.5	-8.7	8.7	94.0	48.1*
O=C(O)CN1C(=O)N/C(=C\c2cccn2-c2ccc(P(=O)(O)O)cc2)C1=O	/	-0.3	-13.0	13.0	98.0	0.7
Cc1cc(Cl)nc(SCC(=O)c2ccccc2)n1	0.7	3.3	-14.7	14.7	98.0	61.3*
C/C(CC(=O)NC1CCCC1)=N\NC(=O)c1ccc([N+](=O)[O-])c(Cl)c1	/	1.1	5.1	-5.1	101.0	0.6
COc1ccc(-c2ccc(SCC(=O)c3ccc(F)cc3)nn2)cc1OC	0.6	0.8	22.6	-22.6	86.0	18.2
CCOc1ccccc1NC(=O)/C=C/c1ccccc1[N+](=O)[O-]	0.6	2.1	82.1*	-82.1	97.0	62.8*
CC1=C(CC(=O)c2ccc(Cl)cc2)C(=O)c2ccccc2C1=O	1.1	1.3	-2.8	2.8	105.0	54.7*
O=C(CCNS(=O)(=O)c1ccc(Br)cc1)NC1CCN(Cc2ccccc2)CC1	0.0	0.2	6.7	-6.7	90.0	4.2
CC(C)(C)NC(=O)c1ccccc1NC(=O)c1ccc2c(c1)OCO2	-0.2	0.6	30.3	-30.3	101.0	67.6*
CSc1nnc(C)c(/C=C/Nc2ccc(Cl)cc2)n1	0.5	1.6	50.9	-50.9	114.0	49.8*
Cc1ccc2nc(SCC(=O)NNC(=O)c3ccccc3)[nH]c2c1	-0.1	1.7	11.0	-11.0	98.0	51.8*
Cc1ccc(OCCN2C(=O)c3ccccc3C2=O)cc1	0.0	0.8	3.3	-3.3	94.0	35.6
COc1ccc(C(=O)/C=C2\Sc3ccccc3N2C)cc1	2.6	5.9	28.0	-28.0	98.0	50.4*
O=C(CSc1nnc(-c2ccncc2)n1Cc1ccco1)Nc1nc(-c2ccccc2)cs1	1.9	-0.7	49.2	-49.2	101.0	47.7*
COc1ccc(C2=C(C=C(C#N)C#N)C(c3ccccc3C)c3ccccc3O2)cc1OC (configuration not stated)	-1.9	1.2	6.0	-6.0	99.0	3.2
CCNC(=O)c1sc2cc(C)ccc2c1Cl	0.7	5.2	-3.3	11.2	102.0	-12.4
COc1ccccc1NC(=O)c1sc(NC(=O)c2ccco2)c(C#N)c1C	-0.1	1.9	14.8	-14.8	100.0	66.2*
SMILES	HIF act	FXN GAA850 act	SR-BI DiI inh	SR-BI DiI-HDL act	ABCB6 inh 2	AHR act
S=c1[nH]c(-c2ccccc2)cn1/N=C/c1cccs1	1.7	-0.3	16.4	-16.4	107.0	66.6*
CC1=NOC(=O)/C1=C\c1ccc(-c2cccc(Cl)c2)o1	0.2	-0.2	31.9	-31.9	120.0	5.6
CC(C)(C)OC(=O)C[C@H]1C/C=C\C[C@H](CC(=O)N(CCO)Cc2ccccc2)C(=O)N[C@H](C(C)(C)C)COC1=O	/	-0.7	-5.8	6.2	95.0	-0.2
COc1cc2[nH]c(C(=O)Nc3ccc4c(c3)OCCO4)cc2c(OC)c1OC	3.4	-6.2	85.6*	-85.6	96.0	-4.6
CCOC(=O)C(CC)(CC)C(=O)/C=C/c1ccc(OC)cc1	0.0	2.2	-4.0	4.0	101.0	-1.5
COC1(C)CC2C(CC1OC(=O)c1cc([N+](=O)[O-])cc([N+](=O)[O-])c1)C2(C)C (configuration not stated)	-0.5	0.7	93.2*!	-66.7	103.0	-1.5
CC(/C=C/c1ccc2c(c1)OCO2)=N\NC(=O)c1ccccc1	0.6	6.1	1.2	-1.2	98.0	13.1
Cc1ccc(S(=O)(=O)Nc2ccc(O)c3ccccc23)c(C)c1	-18.0	0.5	-21.9	21.9	96.0	/
O=C(NCc1cccnc1)c1ccc(COc2cccc3ccccc23)o1	-0.8	2.5	/	/	87.0	77.5*
CN1CC(=O)N(CC(=O)N2N=C(c3ccc(Cl)cc3)CC2c2ccco2)C1=O (configuration not stated)	-0.4	-2.5	-6.2	6.2	103.0	-1.0
CN=C1SC(CC(=O)Nc2ccccc2F)C(=O)N1/N=C/c1ccc(O)c(OC)c1 (configuration not stated)	-0.3	4.0	74.3*	-74.3	92.0	8.6
Cc1occc1C(=O)NC(C)C12CC3CC(CC(C3)C1)C2 (configuration not stated)	-0.4	0.3	9.3	-9.3	97.0	0.0
CC1CCC(CN2CCN=C2Nc2ccccc2)CC1 (configuration not stated)	1.9	0.4	-17.2	17.2	97.0	2.8
Cc1ccc(NC(=O)COc2ccc(C3SCCS3)cc2)cc1	-0.6	3.3	-11.5	11.5	91.0	2.3
COc1ccc(-c2ccc(NS(=O)(=O)c3cc([N+](=O)[O-])ccc3C)cc2)nn1	0.4	0.1	-26.2	26.2	98.0	1.9
CCC(C)NC(=O)CSc1nnc(-c2cc(-c3ccc(C)cc3)nc3ccccc23)n1N (configuration not stated)	-0.3	-1.6	86.5*	-86.5	99.0	3.5
CCS(=O)(=O)N1Cc2ccccc2CC1C(=O)Nc1ccc(F)cc1 (configuration not stated)	1.9	3.1	/	/	100.0	2.1
CCc1ccc(OCC(=O)N/N=C2\CC(=O)c3ccccc32)cc1	0.1	0.4	-14.3	14.3	101.0	61.5*
O=C(CSc1ccc2nnc(-c3ccccn3)n2n1)Nc1ccc2c(c1)OCCO2	0.1	-2.5	2.0	-2.0	101.0	-8.6
Cc1cccc(CN(C)C[C@H]2OCc3cnnn3CCCC(=O)N([C@@H](C)CO)C[C@@H]2C)c1	/	1.7	/	/	102.0	/
